Results: ChEMBL document CHEMBL3091299, “Adamantyl derivative as a potent inhibitor of Plasmodium FK506 binding protein 35” (ACS Med Chem Lett, 2013)
The source made the active and inactive calls. The calls are words filed in the database; no cut-off is given here.

Legend:
Plasmodium falciparum [1] = assay: Antimicrobial activity against mid-ring stage Plasmodium falciparum 3D7 infected in erythrocytes assessed as change in parasite morphology at 500 nM after 8 hrs by Giemsa-staining based microscopy relative to control; assay type: functional, organism-based
Method in brief: (§1)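 Highly synchronized ring-infected erythrocytes (3D7) followed over one full 48 h intraerythrocytic cycle with inhibitor, chloroquine, artemisinin, or no treatment. Parasitaemia (%) and morphology were scored from Giemsa-stained smears every 8 h, with untreated parasites as reference.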

Plasmodium falciparum [2] = assay: Antimicrobial activity against mid-ring stage Plasmodium falciparum 3D7 infected in erythrocytes assessed as death and disintegration of parasite at 500 nM after 16 to 24 hrs by Giemsa-staining based microscopy relative to control; assay type: functional, organism-based; method in brief: as §1
Plasmodium falciparum [3] = assay: Antimicrobial activity against mid-ring stage Plasmodium falciparum 3D7 infected in erythrocytes assessed as reduction in trophozoite stage development at 500 nM after 16 to 24 hrs by Giemsa-staining based microscopy relative to control; assay type: functional, organism-based; method in brief: as §1
Plasmodium falciparum [4] = assay: Antimicrobial activity against mid-ring stage Plasmodium falciparum 3D7 infected in erythrocytes assessed as reduction in parasitemia at 500 nM after 8 hrs by Giemsa-staining based microscopy relative to control; assay type: functional, organism-based; method in brief: as §1
Homo sapiens = species on record: Homo sapiens; assay: Inhibition of human recombinant calcineurin phosphatase activity using RII phosphopeptide as substrate incubated 10 to 30 mins prior to substrate addition by spectrophotometry
Plasmodium falciparum [5] = assay: Antimicrobial activity against Plasmodium falciparum 3D7 infected in erythrocytes assessed as impairment of trophozoite-stage maturation at 500 nM after 8 hrs by Giemsa-staining based microscopy relative to control; assay type: functional, organism-based
Plasmodium falciparum [6] = assay: Antimicrobial activity against Plasmodium falciparum 3D7 infected in erythrocytes assessed as schizont-stage maturation at 500 nM after 4 to 24 hrs by Giemsa-staining based microscopy relative to control; assay type: functional, organism-based
[7] = Inhibition of Plasmodium falciparum recombinant FKBP35 using Succ-Ala-Leu-Pro-Phe-pNA as substrate after 30 mins by UV-Vis spectrophotometry in presence of alpha-chymotrypsin
Plasmodium falciparum [8] = assay: Antimicrobial activity against Plasmodium falciparum 3D7 infected in erythrocytes assessed as ring-stage maturation at 500 nM after 4 to 24 hrs by Giemsa-staining based microscopy relative to control; assay type: functional, organism-based
[9] = Inhibition of Plasmodium vivax recombinant FKBP35 using Succ-Ala-Leu-Pro-Phe-pNA as substrate after 30 mins by UV-Vis spectrophotometry in presence of alpha-chymotrypsin
Plasmodium falciparum [10] = assay: Antimicrobial activity against Plasmodium falciparum 3D7 infected in erythrocytes assessed as disintegration of trophozoite-stage maturation at 500 nM after 16 hrs by Giemsa-staining based microscopy relative to control; assay type: functional, organism-based

**Q.** For CCN(CC)CCCC(C)Nc1ccnc2cc(Cl)ccc12 (stereo not drawn), which Activity (Plasmodium falciparum [1]) is on record?
**A.** inactive

**Q.** What about the Activity (Plasmodium falciparum [2]) of the same compound?
**A.** Active

**Q.** And the Activity (Plasmodium falciparum [3])?
**A.** Active

**Q.** What about the Activity (Plasmodium falciparum [4]) of the same compound?
**A.** inactive

**Q.** What does the source list for O=C(NNC(=O)C12CC3CC(CC(C3)C1)C2)c1ccncc1?
**A.** inhibition (Homo sapiens): inactive; Activity (Plasmodium falciparum [5]): Active; Activity (Plasmodium falciparum [6]): inactive; Activity (Plasmodium falciparum [1]): inactive; IC50 [7]: 0.083 µM; Activity (Plasmodium falciparum [8]): inactive; IC50 [9]: 0.075 µM; Activity (Plasmodium falciparum [2]): Active; Activity (Plasmodium falciparum [3]): Active; Activity (Plasmodium falciparum [10]): Active; Activity (Plasmodium falciparum [4]): inactive

**Q.** Which Activity (Plasmodium falciparum [6]) does the source give for O=C(NNC(=O)C12CC3CC(CC(C3)C1)C2)c1ccccc1 here?
**A.** inactive

**Q.** And the IC50 [7]?
**A.** 0.0948 µM

**Q.** And the Activity (Plasmodium falciparum [8])?
**A.** inactive

**Q.** What does the source list for O=C(NNC(=O)C12CC3CC(CC(C3)C1)C2)c1cccc2ccccc12?
**A.** Activity (Plasmodium falciparum [6]): inactive; IC50 [7]: 0.0493 µM; Activity (Plasmodium falciparum [8]): inactive

**Q.** Which Activity (Plasmodium falciparum [4]) does the source give for C[C@@H]1CC[C@H]2[C@@H](C)C(=O)O[C@@H]3O[C@@]4(C)CC[C@@H]1[C@]32OO4 here?
**A.** Active

**Q.** With C=CC[C@@H]1/C=C(\C)C[C@H](C)C[C@H](OC)[C@H]2O[C@@](O)(C(=O)C(=O)N3CCCC[C@H]3C(=O)O[C@H](/C(C)=C/[C@@H]3CC[C@@H](O)[C@H](OC)C3)[C@H](C)[C@@H](O)CC1=O)[C@H](C)C[C@@H]2OC as the compound, how does the inhibition (Homo sapiens) read?
**A.** Active
